Consider 8 compounds from ChEMBL document CHEMBL1138691, “Substituted furo[3,2-b]pyridines: novel bioisosteres of 5-HT 1F receptor agonists” (Bioorg Med Chem Lett, 2004).

Assay [1] can be described thus: Ratio of the Ki value for human 5-HT1B receptor versus human 5-HT1F receptor. The method, boiled down: (§1)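 Selectivity ratio: Ki at human 5-HT1A, 5-HT1B or 5-HT1D receptor divided by Ki at human 5-HT1F receptor. Each Ki from radioligand binding in cell lines expressing the relevant human receptor, derived from two or more experiments.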
Assay [2] can be described thus: Ratio of the Ki value for human 5-HT1D receptor versus human 5-HT1F receptor. The method, boiled down: as §1
Assay [3] in a line: Ratio of the Ki value for human 5-HT1A receptor versus human 5-HT1F receptor. The method, boiled down:
as §1

The target in assay [4] is T1, 5-hydroxytryptamine receptor 1F (Homo sapiens, UniProt P30939).
T1 sequence (P30939 whole entry): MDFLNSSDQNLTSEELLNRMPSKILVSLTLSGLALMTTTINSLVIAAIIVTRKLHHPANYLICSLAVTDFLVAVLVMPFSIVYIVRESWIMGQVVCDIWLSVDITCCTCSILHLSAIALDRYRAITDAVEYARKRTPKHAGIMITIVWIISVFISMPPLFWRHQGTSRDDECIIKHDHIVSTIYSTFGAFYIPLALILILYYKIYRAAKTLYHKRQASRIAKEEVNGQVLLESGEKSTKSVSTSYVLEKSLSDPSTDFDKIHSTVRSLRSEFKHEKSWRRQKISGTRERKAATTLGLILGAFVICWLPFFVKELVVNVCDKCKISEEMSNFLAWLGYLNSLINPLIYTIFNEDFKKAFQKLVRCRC
Briefly: In vitro binding affinity for human 5-hydroxytryptamine 1F receptor. The method, boiled down:
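Radioligand binding in cell lines expressing the human 5-HT receptor; Ki reported as mean of three or more experiments with SEM.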

The target in assay [5] is Serotonin (5-HT) receptor (Homo sapiens) (UniProt P30939+P41595+Q13639+P28222+P46098+P08908+P28221+P28223+P28335+P28566+P34969+P50406+P47898+A5X5Y0+O95264+Q70Z44+Q8WXA8). Description: Maximum stimulation of [35S]GTP-gamma-S, binding expressed relative to the maximal effect of 5-hydroxytryptamine. In kind it is functional. The method, boiled down:
(§2)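 [35S]GTP-γ-S binding stimulated in mouse LM(tk-) cells expressing human 5-HT1F receptor; means of at least two separate experiments, each run in triplicate, with SEM.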
For orientation: Binding of GTPγS marks nucleotide exchange on a G protein.

The target of assay [6] is T1, 5-hydroxytryptamine receptor 1F. Description: Concentration required for stimulation of [35S]GTP-gamma-S, binding in mouse LM(tk-1) cells expressing the human 5-hydroxytryptamine 1F receptor. In kind it is functional, cell-based. The method, boiled down:
as §2

Where only a bound is given, the exact number is not on record here.

With `CN1CCC(c2coc3ccc(NC(=O)c4ccc(F)cc4)nc23)CC1`, the Selectivity ratio in assay [1] is above 1000; in assay [2], above 1000; in assay [3], 134. Besides, in assay [4], affinity was put at a Ki of 3.1 nM. Further, the maximal effect (Emax) – broadly, the maximal effect, on the per cent scale that the assay sets – in assay [5] came to 88%. Moreover, the midpoint of the response in assay [6], the EC50, lay at 66 nM.
As for `CN1CCC(c2coc3ccc(NC(=O)c4ccc(F)cc4Cl)nc23)CC1`, the Selectivity ratio in assay [1] turned out to be 177; in assay [2], 165; in assay [3], 47. Further, the affinity in assay [4] corresponds to a Ki of 3 nM. The same compound showed an Emax in assay [5] of 92%. Moreover, the EC50 (usually the concentration at which the effect is half-maximal) in assay [6] was 27.7 nM.
Take `CN1CCC(c2c[nH]c3ccc(NC(=O)c4ccc(F)cc4)cc23)CC1`: the Selectivity ratio in assay [1] was 85; in assay [2], 86; in assay [3] it was 7. For the same compound, affinity in assay [4] was put at a Ki of 1.6 nM.
`CN1CCC(c2coc3ccc(NC(=O)c4c(F)cccc4Cl)nc23)CC1`: the Selectivity ratio was 164 in assay [1], 31 in assay [2] and 103 in assay [3]. Also, the affinity in assay [4], expressed as Ki, was 2.9 nM. Further, the Emax in assay [5] worked out at 87%. In assay [6], this compound gave an EC50 of 68.7 nM.
For `Cc1[nH]c2ccc(NC(=O)c3ccc(F)cc3)cc2c1CCN(C)C`, the Selectivity ratio in assay [1] was 130; in assay [2], 200; in assay [3] it was 32. In assay [4], the inhibition constant (Ki) (as a rule, a measure of affinity in units of concentration, obtained from inhibition or displacement) is 8.2 nM.
On to `Cc1oc2ccc(NC(=O)c3ccc(F)cc3)nc2c1CCN(C)C`, for which the Selectivity ratio was found to be 42 in assay [1], 19 in assay [2] and 65 in assay [3]. Moreover, the inhibitory constant (Ki) in assay [4] was 13.5 nM.
As for `CN1CCC(c2c[nH]c3ccc(NC(=O)c4ccc(F)cc4)nc23)CC1`, the Selectivity ratio in assay [1] was found to be 160; in assay [2], 960; in assay [3] it was 7.3.
`CN1CCC(c2coc3ccc(NC(=O)c4c(F)cc(F)cc4F)nc23)CC1`: the results for the Selectivity ratio in assay [1], in assay [2] and in assay [3] were 181, 62 and 57, respectively. Besides, in assay [4], the inhibitory constant (Ki) came to 2.3 nM. Besides, the Emax in assay [5] came to 87%. For the same compound, the EC50 in assay [6] was determined as 91.7 nM.
